This note sets out measurements from ChEMBL document CHEMBL2321729, “Identification of acidic heterocycle-substituted 1H-pyrazolo[3,4-b]pyridines as soluble guanylate cyclase stimulators” (Bioorg Med Chem Lett, 2013).

The structures appear in SMILES notation. ≈ marks a conversion by molar mass, not a printed value.

Data set [1] is described as follows: Stimulation of soluble guanylate cyclase activity in pre-contracted rabbit aortic rings assessed as inhibition of vasoconstriction. The note with it: Oryctolagus cuniculus. The method, boiled down: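 Relaxation of rabbit aortic rings that were pre-contracted before exposure. IC50 given as the mean of three experiments.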
The next data set concerns Hepatocyte. Briefly: Stability of the compound in rat liver hepatocytes. Type of data set: ADME, cell-based. The method, boiled down:
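Bioavailability (Fmax) predicted from incubation with rat liver hepatocytes.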

Data set [2] is described as follows: Half life in Wistar rat at 0.3 mg/kg, iv and 0.3 mg/kg, po. To be noted: in vivo. In kind it is ADME, organism-based. The method, boiled down: (§1)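 Wistar rats given 0.3 mg/kg as an intravenous bolus and by oral gavage, formulated in EtOH/PEG400/H₂O; mean values. AUC_norm was calculated from the concentration–time curve after the intravenous dose. Clearance was taken as total plasma (or total blood) clearance. Mean residence time, half-life and oral bioavailability were also derived.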

Data set [3] can be described thus: Mean residence time in Wistar rat at 0.3 mg/kg, iv and 0.3 mg/kg, po. Type of data set: ADME, organism-based. To be noted: in vivo. The method, boiled down:
as §1

Data set [4] can be described thus: Oral bioavailability in Wistar rat at 0.3 mg/kg. Type of data set: ADME, organism-based. The note with it: in vivo. The method, boiled down: as §1
The test system of data set [5] is Rattus norvegicus. Briefly: Antihypertensive activity in po dosed spontaneously hypertensive rat assessed as reduction of blood pressure measured up to 24 hrs. In kind it is functional, organism-based. The method, boiled down:
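Oral gavage at 0 h in spontaneously hypertensive rats; controls given vehicle. Blood pressure expressed as a percentage of initial values (131–142 mmHg). Mean of 6–12 animals.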

The nature of data set [6]: Total blood clearance in Wistar rat at 0.3 mg/kg, iv and 0.3 mg/kg, po. The note with it: whole blood. Type of data set: ADME, organism-based. The method, boiled down:
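Wistar rats received 0.3 mg/kg by intravenous bolus and by oral gavage, vehicle EtOH/PEG400/H₂O. Total blood clearance was reported as the mean value from these administrations.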

For data set [7], the system named is Rattus norvegicus. Briefly: Dose normalized AUC in Wistar rat at 0.3 mg/kg, iv. Type of data set: ADME, organism-based. On the set-up: dose 0.3 mg/kg, route intravenous. To be noted: in vivo. The method, boiled down:
as §1

Data set [8] can be described thus: Pseudo-thermodynamic solubility of the compound at pH 6.5. Type of data set: physicochemical. To be noted: buffer, read-out: Therm_solubility. The method, boiled down: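 Pseudo-thermodynamic solubility measured at pH 6.5.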
In the next data set the test system is Liver microsomes. Briefly: Stability of the compound in rat liver microsomes. In kind it is ADME, Microsome. The method, boiled down:
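Bioavailability (Fmax) predicted from incubation with rat liver microsomes.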

Data set [9] is described as follows: Total plasma clearance in Wistar rat at 0.3 mg/kg, iv and 0.3 mg/kg, po. In kind it is ADME, organism-based. The method, boiled down:
as §1

`O=c1[nH]c(-c2nn(Cc3ccccc3F)c3ncccc23)nn1CC(F)(F)F`: the IC50 in data set [1] amounted to 610 nM. In the data set with Hepatocyte, this compound registered a Stability of 91%.
In the case of `O=c1[nH]c(-c2nn(Cc3ccccc3F)c3ncccc23)no1`, the IC50 in [1] was found to be 1260 nM. The compound also showed a Stability with Hepatocyte of 98%. The half-life in [2] is 1.4 h. The compound also displayed a mean residence time MRT in [3] of 1.9 h. In addition, the bioavailability in data set [4] came to 75%. Moreover, the Activity result in the data set on Rattus norvegicus [5] was “Dose-dependent effect”. This compound also gave a clearance in data set [6] of 11.7 mL/min/kg. Also, the AUC/dose in the data set with Rattus norvegicus [7] amounted to 2.79 kg·h/L. The solubility thermodynamic in data set [8] is 320 µg/mL (≈ 1030 µM).
As for `O=c1[nH]c(-c2nn(Cc3ccccc3F)c3ncccc23)ns1`, the 50% inhibitory concentration (IC50) in [1] was 520 nM. The compound further registered a Stability in the data set with Hepatocyte of 90%. Moreover, the solubility thermodynamic in data set [8] worked out at 11 µg/mL (≈ 33.6 µM).
Take `Fc1ccccc1Cn1nc(-c2noc(=S)[nH]2)c2cccnc21`: the IC50 in data set [1] stood at 1100 nM. The Stability in the data set with Hepatocyte is listed as 69%. In addition, in data set [8], the solubility thermodynamic worked out at 280 µg/mL (≈ 855 µM).
Regarding `O=c1[nH]nc(-c2nn(Cc3ccccc3F)c3ncccc23)o1`, the half-maximal inhibitory concentration (IC50) in data set [1] turned out to be 610 nM. For the same compound, the solubility thermodynamic in data set [8] is 10 µg/mL (≈ 32.1 µM). In the data set on Liver microsomes, this compound registered a Stability of 59%.
As for `Nc1nc(-c2nn(Cc3ccccc3F)c3ncccc23)nc(N)c1N1CCOCC1`, the IC50 in [1] was found to be 100 nM. In addition, in the data set with Hepatocyte, the Stability turned out to be 76%. The same compound had a half-life in [2] of 1.2 h. For the same compound, the bioavailability in data set [4] was determined as 25%. In addition, the clearance in [6] was 75 mL/min/kg. In the data set with Rattus norvegicus [7], this compound yielded an AUC/dose of 0.32 kg·h/L.
As for `O=c1[nH]nc(-c2nn(Cc3ccccc3F)c3ncccc23)[nH]1`, in data set [1], the IC50 was 3100 nM. Also, the Stability in the data set with Hepatocyte was determined as 59%. In data set [8], the solubility thermodynamic was determined as 16 µg/mL (≈ 51.6 µM).
Take `Fc1ccccc1Cn1nc(-c2nnn[nH]2)c2cccnc21`: the half-maximal inhibitory concentration (IC50) in data set [1] was 8600 nM. In the data set with Hepatocyte, the Stability amounted to 100%. Besides, the half-life in data set [2] was 2.4 h. For the same compound, the bioavailability in data set [4] amounted to 94%. The same compound showed a clearance in [9] of 4.67 mL/min/kg. Besides, the AUC/dose in the data set on Rattus norvegicus [7] worked out at 3.63 kg·h/L. Further, the solubility thermodynamic in data set [8] came to 150 µg/mL (≈ 508 µM).
For the compound `CCn1nc(-c2nn(Cc3ccccc3F)c3ncccc23)[nH]c1=O`, the IC50 in data set [1] is 730 nM. The Stability in the data set on Hepatocyte turned out to be 69%.
Regarding `Cn1nc(-c2nn(Cc3ccccc3F)c3ncccc23)[nH]c1=O`, the half-maximal inhibitory concentration (IC50) in [1] was 870 nM. In the data set on Hepatocyte, the Stability is given as 74%. Also, in data set [8], the solubility thermodynamic worked out at 4 µg/mL (≈ 12.3 µM).
